# Active and inactive are the calls of the source.
# Target: T1, Mu-type opioid receptor (Rattus norvegicus, UniProt P33535)
# Experiment: Displacement of [3H]diprenorphine from rat mu opioid receptor expressed in rat C6 cell membranes measured after 1 hr by liquid scintillation counting method
# Details: not given
# How it was run: (§1)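 Competition with 0.2 nM [3H]-diprenorphine on membranes (20 μg protein/tube) from stably transfected cells in 50 mM Tris-HCl pH 7.4, 1 h at room temperature with shaking; GF/C filtration, three washes, scintillation counting. Nonspecific binding defined with 10 μM naloxone.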
# T1 sequence (P33535 whole entry): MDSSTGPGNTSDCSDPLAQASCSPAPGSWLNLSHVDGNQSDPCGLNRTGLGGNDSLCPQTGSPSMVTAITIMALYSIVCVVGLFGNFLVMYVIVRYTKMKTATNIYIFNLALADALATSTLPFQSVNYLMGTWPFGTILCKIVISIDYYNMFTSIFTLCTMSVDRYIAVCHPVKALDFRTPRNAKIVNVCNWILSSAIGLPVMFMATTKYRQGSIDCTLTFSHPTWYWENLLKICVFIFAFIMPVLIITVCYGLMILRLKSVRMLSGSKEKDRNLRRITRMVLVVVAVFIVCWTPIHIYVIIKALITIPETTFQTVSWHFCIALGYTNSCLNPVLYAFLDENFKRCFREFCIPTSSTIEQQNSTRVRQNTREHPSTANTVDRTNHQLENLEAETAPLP
row,SMILES,Ki [nM]
1,Cc1cc(O)cc(C)c1C[C@H](N)C(=O)N[C@@H]1CCN(C(=O)c2ccccc2)c2ccc(Cc3cc4ccccc4o3)cc21.O=C(O)C(F)(F)F,0.35
2,CC(=O)N1CC[C@@H](NC(=O)[C@@H](N)Cc2c(C)cc(O)cc2C)c2cc(Cc3cc4ccccc4o3)ccc21,0.12
3,Cc1cc(O)cc(C)c1C[C@H](N)C(=O)N[C@@H]1CCN(S(C)(=O)=O)c2ccc(Cc3ccc4ccccc4c3)cc21.O=C(O)C(F)(F)F,0.04
4,Cc1cc(O)cc(C)c1C[C@H](N)C(=O)N[C@@H]1CCN(C(=O)C2CC2)c2ccc(Cc3cnc4ccccc4c3)cc21.O=C(O)C(F)(F)F,0.05

# System: Mus musculus
# Experiment: Antinociceptive activity in C57BL/6 mouse assessed as increase in latency to tail withdrawal up to 10 mg/kg, ip administered at 30 mins interval measured during compound dosing by warm water tail withdrawal assay relative to control
# Type: functional
# Details: not given
# How it was run: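 Male C57BL/6 mice, 20–30 g, 8–16 weeks. Saline ip, baseline latency 30 min later; then cumulative ip doses 1, 3.2, 10 mg/kg in 5% DMSO/saline at 30 min intervals, latency read 30 min after each. Tail tip (2–3 cm) in 50°C water, 20 s cutoff; expressed as % MPE (MPE = 20 s).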
row,SMILES,MPE
1,Cc1cc(O)cc(C)c1C[C@H](N)C(=O)N[C@@H]1CCNc2ccc(Cc3cc4ccccc4o3)cc21.O=C(O)C(F)(F)F,50%
2,Cc1cc(O)cc(C)c1C[C@H](N)C(=O)N[C@@H]1CCN(C(=O)c2ccccc2)c2ccc(Cc3cc4ccccc4o3)cc21.O=C(O)C(F)(F)F,inactive
3,CC(=O)N1CC[C@@H](NC(=O)[C@@H](N)Cc2c(C)cc(O)cc2C)c2cc(Cc3cc4ccccc4o3)ccc21,inactive
4,Cc1cc(O)cc(C)c1C[C@H](N)C(=O)N[C@@H]1CCN(S(C)(=O)=O)c2ccc(Cc3ccc4ccccc4c3)cc21.O=C(O)C(F)(F)F,inactive
5,Cc1cc(O)cc(C)c1C[C@H](N)C(=O)N[C@@H]1CCN(C(=O)C2CC2)c2ccc(Cc3cnc4ccccc4c3)cc21.O=C(O)C(F)(F)F,inactive

# Target: T2, Delta-type opioid receptor (Rattus norvegicus, UniProt P33533)
# T2 sequence (P33533 whole entry): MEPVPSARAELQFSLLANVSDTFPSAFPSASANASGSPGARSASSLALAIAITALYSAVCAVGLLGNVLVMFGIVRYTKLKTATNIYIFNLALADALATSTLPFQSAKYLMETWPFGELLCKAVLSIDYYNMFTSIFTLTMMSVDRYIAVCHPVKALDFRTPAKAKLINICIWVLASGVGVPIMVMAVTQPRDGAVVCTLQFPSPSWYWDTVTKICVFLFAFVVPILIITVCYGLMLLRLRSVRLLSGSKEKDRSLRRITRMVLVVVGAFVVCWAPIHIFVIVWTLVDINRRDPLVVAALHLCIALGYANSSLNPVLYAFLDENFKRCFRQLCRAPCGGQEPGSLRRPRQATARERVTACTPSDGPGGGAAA
# Experiment: Displacement of [3H]diprenorphine from rat delta opioid receptor expressed in rat C6 cell membranes measured after 1 hr by liquid scintillation counting method
# Details: not given
row,SMILES,Ki [nM]
1,Cc1cc(O)cc(C)c1C[C@H](N)C(=O)N[C@@H]1CCNc2ccc(Cc3cc4ccccc4o3)cc21.O=C(O)C(F)(F)F,5
2,Cc1cc(O)cc(C)c1C[C@H](N)C(=O)N[C@@H]1CCN(C(=O)c2ccccc2)c2ccc(Cc3cc4ccccc4o3)cc21.O=C(O)C(F)(F)F,0.64
3,CC(=O)N1CC[C@@H](NC(=O)[C@@H](N)Cc2c(C)cc(O)cc2C)c2cc(Cc3cc4ccccc4o3)ccc21,0.73
4,Cc1cc(O)cc(C)c1C[C@H](N)C(=O)N[C@@H]1CCN(S(C)(=O)=O)c2ccc(Cc3ccc4ccccc4c3)cc21.O=C(O)C(F)(F)F,0.95
5,Cc1cc(O)cc(C)c1C[C@H](N)C(=O)N[C@@H]1CCN(C(=O)C2CC2)c2ccc(Cc3cnc4ccccc4c3)cc21.O=C(O)C(F)(F)F,0.08

# Target: Mu-type opioid receptor (Rattus norvegicus) (UniProt P33535)
# Sequence (P33535 whole entry): as the sequence (P33535 whole entry) above
# Experiment: Agonist activity at rat mu opioid receptor expressed in rat C6 glioma cell membranes assessed as stimulation of [35S]GTPgammaS binding measured after 1 hr relative to DAMGO
# Type: functional
# Details: not given
row,SMILES,Efficacy [%]
1,Cc1cc(O)cc(C)c1C[C@H](N)C(=O)N[C@@H]1CCNc2ccc(Cc3cc4ccccc4o3)cc21.O=C(O)C(F)(F)F,98
2,Cc1cc(O)cc(C)c1C[C@H](N)C(=O)N[C@@H]1CCN(C(=O)c2ccccc2)c2ccc(Cc3cc4ccccc4o3)cc21.O=C(O)C(F)(F)F,58 to 64
3,CC(=O)N1CC[C@@H](NC(=O)[C@@H](N)Cc2c(C)cc(O)cc2C)c2cc(Cc3cc4ccccc4o3)ccc21,86
4,Cc1cc(O)cc(C)c1C[C@H](N)C(=O)N[C@@H]1CCN(S(C)(=O)=O)c2ccc(Cc3ccc4ccccc4c3)cc21.O=C(O)C(F)(F)F,102
5,Cc1cc(O)cc(C)c1C[C@H](N)C(=O)N[C@@H]1CCN(C(=O)C2CC2)c2ccc(Cc3cnc4ccccc4c3)cc21.O=C(O)C(F)(F)F,47

# Target: T3, Kappa-type opioid receptor (Homo sapiens, UniProt P41145)
# T3 sequence (P41145 whole entry): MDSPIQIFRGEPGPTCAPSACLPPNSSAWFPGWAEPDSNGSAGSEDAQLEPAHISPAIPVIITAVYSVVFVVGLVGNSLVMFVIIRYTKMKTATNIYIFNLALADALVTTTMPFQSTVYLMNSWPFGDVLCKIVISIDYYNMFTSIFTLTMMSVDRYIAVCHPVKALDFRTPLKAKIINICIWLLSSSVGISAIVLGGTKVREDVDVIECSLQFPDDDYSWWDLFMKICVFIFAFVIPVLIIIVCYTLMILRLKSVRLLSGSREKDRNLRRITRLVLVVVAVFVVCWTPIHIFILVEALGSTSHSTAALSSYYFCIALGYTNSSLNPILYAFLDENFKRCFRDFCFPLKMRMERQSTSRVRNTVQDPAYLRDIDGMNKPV
# Experiment: Agonist activity at human kappa opioid receptor expressed in CHO cell membranes assessed as stimulation of [35S]GTPgammaS binding measured after 1 hr
# Type: functional
# Details: cho
row,SMILES,EC50
1,Cc1cc(O)cc(C)c1C[C@H](N)C(=O)N[C@@H]1CCNc2ccc(Cc3cc4ccccc4o3)cc21.O=C(O)C(F)(F)F,Not Active
2,Cc1cc(O)cc(C)c1C[C@H](N)C(=O)N[C@@H]1CCN(C(=O)c2ccccc2)c2ccc(Cc3cc4ccccc4o3)cc21.O=C(O)C(F)(F)F,Not Active
3,Cc1cc(O)cc(C)c1C[C@H](N)C(=O)N[C@@H]1CCN(S(C)(=O)=O)c2ccc(Cc3ccc4ccccc4c3)cc21.O=C(O)C(F)(F)F,Not Active
4,Cc1cc(O)cc(C)c1C[C@H](N)C(=O)N[C@@H]1CCN(C(=O)C2CC2)c2ccc(Cc3cnc4ccccc4c3)cc21.O=C(O)C(F)(F)F,Not Active

# Same assay, conditions: read-out: EC50
row,SMILES,EC50 [nM]
1,CC(=O)N1CC[C@@H](NC(=O)[C@@H](N)Cc2c(C)cc(O)cc2C)c2cc(Cc3cc4ccccc4o3)ccc21,> 500

# Target: T3, Kappa-type opioid receptor
# Experiment: Displacement of [3H]diprenorphine from human kappa opioid receptor expressed in CHO cell membranes measured after 1 hr by liquid scintillation counting method
# Details: not given
# How it was run: as §1
row,SMILES,Ki [nM]
1,Cc1cc(O)cc(C)c1C[C@H](N)C(=O)N[C@@H]1CCNc2ccc(Cc3cc4ccccc4o3)cc21.O=C(O)C(F)(F)F,40
2,Cc1cc(O)cc(C)c1C[C@H](N)C(=O)N[C@@H]1CCN(C(=O)c2ccccc2)c2ccc(Cc3cc4ccccc4o3)cc21.O=C(O)C(F)(F)F,100
3,CC(=O)N1CC[C@@H](NC(=O)[C@@H](N)Cc2c(C)cc(O)cc2C)c2cc(Cc3cc4ccccc4o3)ccc21,58
4,Cc1cc(O)cc(C)c1C[C@H](N)C(=O)N[C@@H]1CCN(S(C)(=O)=O)c2ccc(Cc3ccc4ccccc4c3)cc21.O=C(O)C(F)(F)F,27
5,Cc1cc(O)cc(C)c1C[C@H](N)C(=O)N[C@@H]1CCN(C(=O)C2CC2)c2ccc(Cc3cnc4ccccc4c3)cc21.O=C(O)C(F)(F)F,84

# Target: T3, Kappa-type opioid receptor
# Experiment: Agonist activity at human kappa opioid receptor expressed in CHO cell membranes assessed as stimulation of [35S]GTPgammaS binding to G protein incubated for 1 hr relative to U69,593
# Type: functional
# Details: not given
row,SMILES,Efficacy
1,Cc1cc(O)cc(C)c1C[C@H](N)C(=O)N[C@@H]1CCNc2ccc(Cc3cc4ccccc4o3)cc21.O=C(O)C(F)(F)F,inactive
2,Cc1cc(O)cc(C)c1C[C@H](N)C(=O)N[C@@H]1CCN(C(=O)c2ccccc2)c2ccc(Cc3cc4ccccc4o3)cc21.O=C(O)C(F)(F)F,inactive
3,CC(=O)N1CC[C@@H](NC(=O)[C@@H](N)Cc2c(C)cc(O)cc2C)c2cc(Cc3cc4ccccc4o3)ccc21,33%
4,Cc1cc(O)cc(C)c1C[C@H](N)C(=O)N[C@@H]1CCN(S(C)(=O)=O)c2ccc(Cc3ccc4ccccc4c3)cc21.O=C(O)C(F)(F)F,inactive
5,Cc1cc(O)cc(C)c1C[C@H](N)C(=O)N[C@@H]1CCN(C(=O)C2CC2)c2ccc(Cc3cnc4ccccc4c3)cc21.O=C(O)C(F)(F)F,inactive

# Target: T1, Mu-type opioid receptor
# Experiment: Agonist activity at rat mu opioid receptor expressed in rat C6 cell membranes assessed as stimulation of [35S]GTPgammaS binding measured after 1 hr
# Type: functional
# Details: not given
# How it was run: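 Membranes (10–20 μg protein/tube) from stably transfected cells incubated 1 h at 25°C in 50 mM Tris-HCl, 100 mM NaCl, 5 mM MgCl2, pH 7.4, with 0.1 nM [35S]-GTPγS, 30 μM GDP and varying test concentrations; filtration, scintillation counting.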
row,SMILES,EC50 [nM]
1,Cc1cc(O)cc(C)c1C[C@H](N)C(=O)N[C@@H]1CCNc2ccc(Cc3cc4ccccc4o3)cc21.O=C(O)C(F)(F)F,1.1
2,Cc1cc(O)cc(C)c1C[C@H](N)C(=O)N[C@@H]1CCN(C(=O)c2ccccc2)c2ccc(Cc3cc4ccccc4o3)cc21.O=C(O)C(F)(F)F,12
3,CC(=O)N1CC[C@@H](NC(=O)[C@@H](N)Cc2c(C)cc(O)cc2C)c2cc(Cc3cc4ccccc4o3)ccc21,1.9
4,Cc1cc(O)cc(C)c1C[C@H](N)C(=O)N[C@@H]1CCN(S(C)(=O)=O)c2ccc(Cc3ccc4ccccc4c3)cc21.O=C(O)C(F)(F)F,0.23
5,Cc1cc(O)cc(C)c1C[C@H](N)C(=O)N[C@@H]1CCN(C(=O)C2CC2)c2ccc(Cc3cnc4ccccc4c3)cc21.O=C(O)C(F)(F)F,0.34

# System: not listed separately
# Experiment: Lipophilicity, log P of the compound
# Type: physicochemical
# Details: octanol/water
row,SMILES,logP
1,Cc1cc(O)cc(C)c1C[C@H](N)C(=O)N[C@@H]1CCNc2ccc(Cc3cc4ccccc4o3)cc21.O=C(O)C(F)(F)F,4.3
2,Cc1cc(O)cc(C)c1C[C@H](N)C(=O)N[C@@H]1CCN(C(=O)c2ccccc2)c2ccc(Cc3cc4ccccc4o3)cc21.O=C(O)C(F)(F)F,5.2
3,CC(=O)N1CC[C@@H](NC(=O)[C@@H](N)Cc2c(C)cc(O)cc2C)c2cc(Cc3cc4ccccc4o3)ccc21,3.9
4,Cc1cc(O)cc(C)c1C[C@H](N)C(=O)N[C@@H]1CCN(S(C)(=O)=O)c2ccc(Cc3ccc4ccccc4c3)cc21.O=C(O)C(F)(F)F,4.4
5,Cc1cc(O)cc(C)c1C[C@H](N)C(=O)N[C@@H]1CCN(C(=O)C2CC2)c2ccc(Cc3cnc4ccccc4c3)cc21.O=C(O)C(F)(F)F,3.8

# Target: Delta-type opioid receptor (Rattus norvegicus) (UniProt P33533)
# Sequence (P33533 whole entry): as the sequence (P33533 whole entry) above
# Experiment: Agonist activity at rat delta opioid receptor expressed in rat C6 cell membranes assessed as stimulation of [35S]GTPgammaS binding incubated for 1 hr relative to DPDPE
# Type: functional
# Details: not given
row,SMILES,Efficacy
1,Cc1cc(O)cc(C)c1C[C@H](N)C(=O)N[C@@H]1CCNc2ccc(Cc3cc4ccccc4o3)cc21.O=C(O)C(F)(F)F,inactive
2,Cc1cc(O)cc(C)c1C[C@H](N)C(=O)N[C@@H]1CCN(C(=O)c2ccccc2)c2ccc(Cc3cc4ccccc4o3)cc21.O=C(O)C(F)(F)F,inactive
3,CC(=O)N1CC[C@@H](NC(=O)[C@@H](N)Cc2c(C)cc(O)cc2C)c2cc(Cc3cc4ccccc4o3)ccc21,30%
4,Cc1cc(O)cc(C)c1C[C@H](N)C(=O)N[C@@H]1CCN(S(C)(=O)=O)c2ccc(Cc3ccc4ccccc4c3)cc21.O=C(O)C(F)(F)F,inactive
5,Cc1cc(O)cc(C)c1C[C@H](N)C(=O)N[C@@H]1CCN(C(=O)C2CC2)c2ccc(Cc3cnc4ccccc4c3)cc21.O=C(O)C(F)(F)F,84%

# Target: T2, Delta-type opioid receptor
# Experiment: Agonist activity at rat delta opioid receptor expressed in rat C6 cell membranes assessed as stimulation of [35S]GTPgammaS binding measured after 1 hr
# Type: functional
# Details: c6
row,SMILES,EC50
1,Cc1cc(O)cc(C)c1C[C@H](N)C(=O)N[C@@H]1CCNc2ccc(Cc3cc4ccccc4o3)cc21.O=C(O)C(F)(F)F,Not Active
2,Cc1cc(O)cc(C)c1C[C@H](N)C(=O)N[C@@H]1CCN(C(=O)c2ccccc2)c2ccc(Cc3cc4ccccc4o3)cc21.O=C(O)C(F)(F)F,Not Active
3,Cc1cc(O)cc(C)c1C[C@H](N)C(=O)N[C@@H]1CCN(S(C)(=O)=O)c2ccc(Cc3ccc4ccccc4c3)cc21.O=C(O)C(F)(F)F,Not Active

# Same assay, conditions: read-out: EC50
row,SMILES,EC50 [nM]
1,CC(=O)N1CC[C@@H](NC(=O)[C@@H](N)Cc2c(C)cc(O)cc2C)c2cc(Cc3cc4ccccc4o3)ccc21,1.6
2,Cc1cc(O)cc(C)c1C[C@H](N)C(=O)N[C@@H]1CCN(C(=O)C2CC2)c2ccc(Cc3cnc4ccccc4c3)cc21.O=C(O)C(F)(F)F,0.71

# Species on record: Rattus norvegicus
# Experiment: Selectivity ratio of Ki for rat delta opioid receptor expressed in rat C6 cell membranes to Ki for rat mu opioid receptor expressed in rat C6 cell membranes
# Type: cell-based
# Details: not given
# How it was run: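 Competition binding against 0.2 nM [3H]-diprenorphine, using C6 membranes expressing rat MOR or rat DOR (20 μg protein/tube). Run in 50 mM Tris-HCl pH 7.4, 1 h at room temperature with shaking, then filtration and scintillation counting. Nonspecific binding with 10 μM naloxone.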
row,SMILES,Ratio Ki
1,Cc1cc(O)cc(C)c1C[C@H](N)C(=O)N[C@@H]1CCNc2ccc(Cc3cc4ccccc4o3)cc21.O=C(O)C(F)(F)F,44
2,Cc1cc(O)cc(C)c1C[C@H](N)C(=O)N[C@@H]1CCN(C(=O)c2ccccc2)c2ccc(Cc3cc4ccccc4o3)cc21.O=C(O)C(F)(F)F,2
3,CC(=O)N1CC[C@@H](NC(=O)[C@@H](N)Cc2c(C)cc(O)cc2C)c2cc(Cc3cc4ccccc4o3)ccc21,6
4,Cc1cc(O)cc(C)c1C[C@H](N)C(=O)N[C@@H]1CCN(S(C)(=O)=O)c2ccc(Cc3ccc4ccccc4c3)cc21.O=C(O)C(F)(F)F,24
5,Cc1cc(O)cc(C)c1C[C@H](N)C(=O)N[C@@H]1CCN(C(=O)C2CC2)c2ccc(Cc3cnc4ccccc4c3)cc21.O=C(O)C(F)(F)F,2
